Assay results as given in ChEMBL document CHEMBL4480360, “Design and characterization of a heterocyclic electrophilic fragment library for the discovery of cysteine-targeted covalent inhibitors” (Medchemcomm, 2019).

Assays:
Type in all cases: physicochemical
[1] = Glutathione reactivity assessed as thiol reactivity rate constant at 250 uM up to 72 hrs by HPLC-MS or NMR analysis; parameters: unit not given beside the values
How it was run: (§1)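 Fragment 250 µM mixed with 5 mM glutathione in PBS pH 7.4 containing 5% acetonitrile, with 100 µM indoprofen as internal standard. For fragments not detectable at 250 µM, levels were reversed (5 mM fragment, 250 µM GSH). Internal-standard-corrected AUCs were fitted by OLS linear regression. k_GSH = k_eff − k_deg, and t1/2 = ln2/k_GSH.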

[2] = Glutathione reactivity assessed as half life at 250 uM up to 72 hrs by HPLC-MS or NMR analysis; details: gsh; how it was run: as §1
[3] = Stability of the compound assessed as half life for degradation

## N#Cc1cccnc1
[1]
  K: 0.0176
[2]
  t1/2: 41 h
[3]
  half-life: > 1 h

## C#CCn1ccnc1
[1]
  K: 0.0144
[2]
  t1/2: 48 h
[3]
  half-life: > 1 h

## Ic1ncc[nH]1
[1]
  K: 0.116
[2]
  t1/2: 6 h
[3]
  half-life: > 1 h

## N#Cc1cnccn1
[1]
  K: 0.0314
[2]
  t1/2: 22.5 h
[3]
  half-life: > 1 h

## Brc1cncs1
[1]
  K: 0.011
[2]
  t1/2: 63 h
[3]
  half-life: > 1 h

## Ic1ncco1
[1]
  K: 6.0573
[3]
  half-life: > 1 h

## Ic1nccs1
[1]
  K: 0.7872
[2]
  t1/2: 0.9 h
[3]
  half-life: > 1 h

## N#Cc1ccncc1 [ISONICOTINONITRILE]
[1]
  K: 0.8837
[2]
  t1/2: 0.8 h
[3]
  half-life: > 1 h
